Results taken from ChEMBL document CHEMBL1139507, “Application of phosphoramidate pronucleotide technology to abacavir leads to a significant enhancement of antiviral potency” (J Med Chem, 2005).

Columns and labels:
Hepatitis B virus [1] = experiment: Effective concentration against HBV in Hep G2.2.15 cells; assay type: functional, organism-based, HepG2 2.2.15
Summary of the method: (§1)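 Anti-HBV activity assayed in HepG2 2.2.15 human hepatoma cells, which constitutively produce HBV; EC50 = 50% effective concentration.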

HepG2 [2] = experiment: Cytostatic concentration required to inhibit Hep G2.2.15 cell proliferation; assay type: functional, Homo sapiens
Summary of the method: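 Growth inhibition of HepG2 2.2.15 human hepatoma cells (constitutively HBV-producing) measured; CC50 = 50% cytostatic concentration.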

MT4 = experiment: Cytostatic concentration required to inhibit MT-4 cell proliferation; assay type: functional, Homo sapiens
[3] = system: Human immunodeficiency virus 1; experiment: Effective concentration against human immunodeficiency virus type 1 in MT-4 cells; assay type: functional, organism-based, MT4
HepG2 [4] = experiment: Cytostatic concentration required to inhibit Hep G2 cell proliferation; assay type: functional; details: Homo sapiens
[5] = system: Human immunodeficiency virus 2; experiment: Effective concentration against human immunodeficiency virus type 2 in CEM cells; assay type: functional, organism-based; details: Human immunodeficiency virus 2, CCRF-CEM
Summary of the method: (§2)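 HIV-1- and HIV-2-induced cytopathicity in CEM cell cultures, scored at day 4 by microscopic examination of virus-induced giant cell formation; EC50 = concentration inhibiting cytopathicity by 50%.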

[6] = system: Human immunodeficiency virus 1; experiment: Effective concentration against human immunodeficiency virus type 1 in CEM cells; assay type: functional, organism-based; details: Human immunodeficiency virus 1, CCRF-CEM; summary of the method: as §2
CCRF-CEM = experiment: Cytostatic concentration required to inhibit CEM cell proliferation; assay type: functional; details: Homo sapiens
[7] = system: Human immunodeficiency virus 2; experiment: Effective concentration against human immunodeficiency virus type 2 in MT-4 cells; assay type: functional, organism-based; details: Human immunodeficiency virus 2, MT4
[8] = system: Human immunodeficiency virus 2; experiment: Ratio of CC50 to that of EC50 against human immunodeficiency virus type 2 in CEM cells; assay type: functional, CCRF-CEM
[9] = Area under the plasma concentration-time curve in monkey after intravenous dosage; assay type: ADME; details: cercopithecidae
Summary of the method: (§3)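 Female cynomolgus monkeys (three, 2.0-3.2 kg) received the succinate salt at 11.5 mg/kg (17.3 µmol/kg), 2.3 mg/mL in 10% DMSO/90% saline, 5 mL/kg, iv on day 1 and orally on day 8 (1-week washout); fasted overnight to ~4 h postdose. Serial plasma to 24 h, acetonitrile deproteination, LC/MS/MS of prodrug, alaninyl-ABC-MP, ABC-MP, ABC, CBV; noncompartmental analysis.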

[10] = system: Human immunodeficiency virus 1; experiment: Effective concentration against human immunodeficiency virus type 1 in PBL cells; assay type: functional, organism-based; details: Human immunodeficiency virus 1, PBL
Human alphaherpesvirus 1 [11] = experiment: Effective concentration against thymidine kinase deficient herpes simplex virus (HSV-1) in B2006 strain; details: Human alphaherpesvirus 1, B2006
[12] = Area under the plasma concentration-time curve in monkey after peroral dosage; assay type: ADME; details: cercopithecidae, po; summary of the method: as §3
[13] = Apparent half life value in monkey after oral dosage; assay type: ADME, organism-based; details: cercopithecidae, in vivo, read-out: T1/2 app (converted); summary of the method: as §3
HEL = experiment: Cytostatic concentration required to inhibit HEL cell proliferation; assay type: functional; details: Homo sapiens
Summary of the method: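 HEL cell proliferation measured in presence of compound; CC50 = 50% cytostatic concentration inhibiting HEL cell proliferation by 50%.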

[14] = Terminal elimination half-life in monkey after intravenous dosage; NA = not applicable; assay type: ADME, organism-based; details: cercopithecidae, in vivo; summary of the method: as §3
Hepatitis B virus [15] = experiment: Effective concentration againstHBV in Hep G2.2.15 cells; assay type: functional, organism-based, HepG2 2.2.15; details: Hepatitis B virus, HepG2 2.2.15; summary of the method: as §1
[16] = system: Human immunodeficiency virus 2; experiment: Effective concentration against human immunodeficiency virus type 2 (ROD) in CEM cells; assay type: functional, organism-based; details: Human immunodeficiency virus 2, CCRF-CEM; summary of the method: as §2
Human alphaherpesvirus 1 [17] = experiment: Effective concentration against thymidine kinase competent herpes simplex virus (HSV-1) in […]; assay type: functional, organism-based
Summary of the method: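 Confluent HEL cell cultures inoculated with 100 CCID50 of HSV-1 (KOS), HSV-2 (G) or HSV-1 TK- (B2006, VMW-1837); after 1 h adsorption, residual virus removed and cells incubated with varying compound concentrations; cytopathicity recorded once complete in virus controls; EC50 = concentration inhibiting HSV-induced cytopathicity by 50%.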

[18] = system: Moloney murine sarcoma virus; experiment: Effective concentration against murine moloney sarcoma virus in C3H/3T3 cells; assay type: functional, organism-based
Human alphaherpesvirus 1 [19] = experiment: Effective concentration against thymidine kinase deficient herpes simplex virus (HSV-1) in VMW-1837 strain; details: Human alphaherpesvirus 1, VMW-1837
[20] = Time of maximum concentration was observed in monkey after oral dosage; assay type: ADME, organism-based; details: cercopithecidae, in vivo; summary of the method: as §3
C3H/3T3 = experiment: Cytostatic concentration required to inhibit C3H/3T3 cell proliferation; assay type: functional; details: Mus musculus
Human alphaherpesvirus 2 = experiment: Effective concentration against thymidine kinase competent herpes simplex virus (HSV-2) in […]
[21] = Hepatitis B virus, HepG2 2.2.15
[22] = Human immunodeficiency virus 1, MT4

Row | Compound | CC50 (HepG2 [2]) [µM] | CC50 (MT4) [µM] | EC50 ([3]; mt4) [µM] | EC50 (Hepatitis B virus [1]; [21]) [µM] | CC50 (HepG2 [4]) [µM] | EC50 [5] [µM] | CC50 (MT4; Homo sapiens, MT4) [µM] | EC50 [6] [µM] | EC50 [3, 22] [µM] | CC50 (CCRF-CEM) [µM] | EC50 [7] [µM] | other results
1 | COC(=O)[C@@H](C)NP(=O)(OC[C@@H]1C=C[C@H](n2cnc3c(NC4CC4)nc(N)nc32)C1)Oc1ccccc1 (stereo in doubt; 3b) | 35 | 4 | 0.11 |  |  |  |  |  |  |  |  | EC50 (Hepatitis B virus [1]; hepg2 2.2.15): 1.5 µM
2 | COC(=O)C(C)(C)NP(=O)(OC[C@@H]1C=C[C@H](n2cnc3c(NC4CC4)nc(N)nc32)C1)Oc1ccccc1 (stereo not given in full) |  |  |  | 0.019 | 5.5 | 0.064 | 8.1 | 0.067 | 0.14 | > 130 | 0.11 | 
3 | CCOC(=O)[C@@H](C)NP(=O)(OC[C@@H]1C=C[C@H](n2cnc3c(NC4CC4)nc(N)nc32)C1)Oc1ccccc1 (stereo in doubt; 6a,b) | 18 | 4.6 | 0.0155 |  |  |  |  |  |  |  |  | 
4 | CCOC(=O)[C@@H](C)NP(=O)(OC[C@@H]1C=C[C@H](n2cnc3c(NC4CC4)nc(N)nc32)C1)Oc1ccccc1 (stereo in doubt; 6) |  | 8.6 | 0.2 | 0.35 | 18 | 0.061 |  | 0.07 |  | 12 | 0.21 | 
5 | COC(=O)CNP(=O)(OC[C@@H]1C=C[C@H](n2cnc3c(NC4CC4)nc(N)nc32)C1)Oc1ccccc1 (stereo not given in full) |  |  |  | 1 | 58 | 2 | 8.5 | 1.8 | 7.2 | > 56 | 5.4 | 
6 | Nc1nc2c(ncn2[C@H]2C=C[C@@H](CO)C2)c(=O)[nH]1 [CARBOVIR] |  |  |  | 10.5 | 150 | 2.3 |  | 2 |  | 160 |  | SI [8]: 68; CC50 (HepG2 [2]; Homo sapiens, HepG2): 150 µM; AUC [9]: 0.7 µM·h; EC50 [10]: 0.03 µM; EC50 (Human alphaherpesvirus 1 [11]): 50 µM; AUC [12]: 0.4 µM·h; half-life [13]: 6 h; CC50 (HEL): 15 µM; T1/2 [14]: Not Active; EC50 (Hepatitis B virus [15]): 10 µM; EC50 [16]: 2.3 µM; EC50 (Human alphaherpesvirus 1 [17]): 5 µM; EC50 [18]: 6 µM; EC50 (Human alphaherpesvirus 1 [19]): 13 µM; Tmax [20]: 4.7 h; CC50 (C3H/3T3): > 20 µM; EC50 (Human alphaherpesvirus 2): 8 µM
7 | COC(=O)[C@H](C)NP(=O)(OC[C@@H]1C=C[C@H](n2cnc3c(NC4CC4)nc(N)nc32)C1)Oc1ccccc1 (stereo not given in full) |  |  |  | 1.3 | 52 | 4.5 | 4.5 | 1.4 | 3.4 | 46 | 4.1 | 
8 | CCOC(=O)[C@@H](C)NP(=O)(OC[C@@H]1C=C[C@H](n2cnc3c(NC4CC4)nc(N)nc32)C1)Oc1ccccc1 (stereo in doubt; 6a) | 7.5 | 0.95 | 0.0155 |  |  |  |  |  |  |  |  | EC50 (Hepatitis B virus [1]; hepg2 2.2.15): 0.2 µM
